From ChEMBL document CHEMBL4052665, “Synthesis and pharmacological evaluation of glycine amide derivatives as novel vascular adhesion protein-1 inhibitors without CYP3A4 and CYP2C19 inhibition” (Bioorg Med Chem, 2017)
The source made the active and inactive calls. The rule behind the calls is not given here.

How the values were obtained:
[1] = target: CYP2C19 (Homo sapiens, UniProt P33261); experiment: Inhibition of CYP2C19 in human liver microsomes assessed as residual activity at 5 uM using S-mephenytoin as substrate after 20 mins by LC-MS/MS analysis; assay type: ADME; conditions: probe S-mephenytoin, read-out: Activity
Outline: (§1)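 Pooled human liver microsomes (0.1 mg/mL) in 100 mM Na-K phosphate pH 7.4 with 1 mM NADPH. Test compound at 5 μM was co-incubated with a probe cocktail including midazolam (1.5 μM) and S-mephenytoin (30 μM) at 37 °C for 20 min. The reaction was stopped with 80% acetonitrile. 1'-Hydroxymidazolam (CYP3A4) and 4'-hydroxymephenytoin (CYP2C19) were measured by LC-MS/MS. Residual activity = activity with compound / vehicle activity × 100.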

[2] = target: CYP3A4 (Homo sapiens, UniProt P08684); experiment: Inhibition of CYP3A4 in human liver microsomes assessed as residual activity at 5 uM using midazolam as substrate after 20 mins by LC-MS/MS analysis; assay type: ADME; conditions: probe midazolam, read-out: Activity; outline: as §1
[3] = Half life in Wistar rat at 1 mg/kg, po by LC-MS/MS analysis; assay type: ADME, organism-based; conditions: in vivo
Outline: (§2)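 Male Wistar rats, fasted about 18 h, dosed at 1 mg/kg iv (solution in 5% DMSO in water) or orally, n = 3. Plasma was deproteinated with acetonitrile and the compound was quantified by LC-MS/MS. Parameters came from non-compartmental analysis.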

[4] = AUC (0 to 24 hrs) in Wistar rat at 1 mg/kg, iv by LC-MS/MS analysis; assay type: ADME, organism-based; design: dose 1 mg/kg, time < 24 hr, route intravenous; conditions: in vivo; outline: as §2
[5] = system: Rattus norvegicus; experiment: In vivo inhibition of VAP-1 in STZ-induced diabetic Sprague-Dawley rat assessed as reduction in proteinuria progression at 0.3 to 1 mg/kg, po for 4 weeks measured after 24 hrs by Bradford colorimetric assay; assay type: functional, organism-based
Outline: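 Male SD rats (6 weeks old) given STZ 65 mg/kg ip in citrate-buffered saline pH 4.5; sham rats got buffer. Groups were set by plasma glucose and body weight at day 3. Dosing was oral in 0.5% MC, 5 mL/kg, once daily for 4 weeks. 24-h metabolic-cage urine was collected in week 4 and protein measured by Bradford assay; excretion = concentration × urine volume. Mean ± SEM; Dunnett's test against STZ control.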

[6] = Total clearance in Wistar rat at 1 mg/kg, iv by LC-MS/MS analysis; assay type: ADME, organism-based; conditions: in vivo; outline: as §2
[7] = system: Rattus norvegicus; experiment: Inhibition of VAP-1 in Wistar rat plasma at 0.3 mg/kg, po using 14C-benzylamine as substrate preincubated for 20 mins followed by substrate addition measured after 1 hr by scintillation spectrometric analysis; assay type: functional
Outline: (§3)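 Male Wistar rats (n = 4) dosed orally. Tail-vein blood was taken under ether anaesthesia before dosing and at 1 or 6 h after. Plasma was kept at -80 °C. 100 μL plasma was reacted with 14C-benzylamine at 37 °C for 2 h. Non-specific activity was measured with 1 mmol/L FR299676 and subtracted. 14C-Benzaldehyde was counted by liquid scintillation. Inhibition ratio = fall from the pre-dose activity, in %.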

[8] = system: Rattus norvegicus; experiment: Inhibition of VAP-1 in Wistar rat plasma at 0.3 mg/kg, po using 14C-benzylamine as substrate preincubated for 20 mins followed by substrate addition measured after 6 hr by scintillation spectrometric analysis; assay type: functional; outline: as §3
[9] = Oral bioavailability in Wistar rat at 1 mg/kg by LC-MS/MS analysis; assay type: ADME, organism-based; conditions: in vivo; outline: as §2
[10] = Cmax in Wistar rat at 1 mg/kg, po by LC-MS/MS analysis; assay type: ADME, organism-based; design: dose 1 mg/kg, route oral; conditions: in vivo; outline: as §2
[11] = Volume of distribution at steady state in Wistar rat at 1 mg/kg, iv by LC-MS/MS analysis; assay type: ADME, organism-based; conditions: in vivo, read-out: Vdss; outline: as §2
[12] = Plasma concentration in Wistar rat at 1 mg/kg, po after 6 hrs post dose by LC-MS/MS analysis; assay type: ADME, organism-based; outline: as §2
[13] = Aqueous solubility of the compound in solution at pH 6.8; assay type: physicochemical
[14] = AUC (0 to 24 hrs) in Wistar rat at 1 mg/kg, po by LC-MS/MS analysis; assay type: ADME, organism-based; design: dose 1 mg/kg, time < 24 hr, route oral; conditions: in vivo; outline: as §2
[15] = Half life in Wistar rat at 1 mg/kg, iv by LC-MS/MS analysis; assay type: ADME, organism-based; conditions: in vivo; outline: as §2
[16] = Aqueous solubility of the compound in solution at pH 6.8 in presence of 15 mM sodium taurocholate; assay type: physicochemical; conditions: aqueous solution with 15 mM sodium taurocholate
[17] = system: Rattus norvegicus; experiment: In vivo inhibition of VAP-1 in STZ-induced diabetic Sprague-Dawley rat plasma at 0.3 to 1 mg/kg, po for 4 weeks measured after 24 hrs after final dose using 14C-benzylamine as substrate by scintillation spectrometric analysis; assay type: functional, organism-based
Outline: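 STZ-diabetic SD rats (65 mg/kg ip) dosed orally once daily for 4 weeks in 0.5% MC. Suborbital blood was taken under ether 24 h after the last dose. 50 μL plasma was reacted with 14C-benzylamine at 37 °C for 1 h, minus non-specific activity measured with 1 mmol/L FR299676. Liquid scintillation counting; mean ± SEM, Dunnett's test against STZ control.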

[18] = system: Rattus norvegicus; experiment: Inhibition of VAP-1 in Wistar rat plasma at 1 mg/kg, po using 14C-benzylamine as substrate preincubated for 20 mins followed by substrate addition measured after 1 hr by scintillation spectrometric analysis; assay type: functional; outline: as §3
[19] = Plasma concentration in Wistar rat at 1 mg/kg, po after 1 hr post dose by LC-MS/MS analysis; assay type: ADME, organism-based; outline: as §2
[20] = system: Rattus norvegicus; experiment: Inhibition of VAP-1 in Wistar rat plasma at 1 mg/kg, po using 14C-benzylamine as substrate preincubated for 20 mins followed by substrate addition measured after 6 hr by scintillation spectrometric analysis; assay type: functional; outline: as §3
[21] = target: T1, Amine oxidase [copper-containing] 3 (Homo sapiens, UniProt Q16853); experiment: Inhibition of human VAP-1 expressed in CHO cells using 14C-benzylamine as substrate preincubated for 20 mins followed by substrate addition measured after 1 hr by scintillation spectrometric analysis; assay type: cell-based
T1 sequence (Q16853 whole entry): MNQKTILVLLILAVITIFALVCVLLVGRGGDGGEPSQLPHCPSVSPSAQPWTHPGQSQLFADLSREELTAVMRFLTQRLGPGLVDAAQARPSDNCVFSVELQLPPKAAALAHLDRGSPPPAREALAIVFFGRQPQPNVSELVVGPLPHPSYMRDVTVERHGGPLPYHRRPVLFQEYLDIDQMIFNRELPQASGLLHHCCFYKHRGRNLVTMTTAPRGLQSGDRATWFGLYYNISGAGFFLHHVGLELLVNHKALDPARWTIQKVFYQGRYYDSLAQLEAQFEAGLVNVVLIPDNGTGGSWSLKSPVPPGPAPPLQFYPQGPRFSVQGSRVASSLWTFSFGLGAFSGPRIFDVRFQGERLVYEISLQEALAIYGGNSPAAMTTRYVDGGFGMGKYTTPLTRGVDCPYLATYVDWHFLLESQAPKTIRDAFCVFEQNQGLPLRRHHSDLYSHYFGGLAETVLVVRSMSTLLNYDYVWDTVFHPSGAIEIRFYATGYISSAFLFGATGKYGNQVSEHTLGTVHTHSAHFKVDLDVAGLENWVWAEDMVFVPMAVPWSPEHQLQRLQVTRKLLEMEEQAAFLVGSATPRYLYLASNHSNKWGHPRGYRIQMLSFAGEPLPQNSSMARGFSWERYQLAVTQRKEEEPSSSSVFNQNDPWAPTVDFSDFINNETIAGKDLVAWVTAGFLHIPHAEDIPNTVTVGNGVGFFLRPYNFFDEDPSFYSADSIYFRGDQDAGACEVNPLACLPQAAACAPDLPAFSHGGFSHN

[22] = target: T2, Amine oxidase [copper-containing] 3 (Rattus norvegicus, UniProt O08590); experiment: Inhibition of rat VAP-1 expressed in CHO cells using 14C-benzylamine as substrate preincubated for 20 mins followed by substrate addition measured after 1 hr by scintillation spectrometric analysis; assay type: cell-based
T2 sequence (O08590 whole entry): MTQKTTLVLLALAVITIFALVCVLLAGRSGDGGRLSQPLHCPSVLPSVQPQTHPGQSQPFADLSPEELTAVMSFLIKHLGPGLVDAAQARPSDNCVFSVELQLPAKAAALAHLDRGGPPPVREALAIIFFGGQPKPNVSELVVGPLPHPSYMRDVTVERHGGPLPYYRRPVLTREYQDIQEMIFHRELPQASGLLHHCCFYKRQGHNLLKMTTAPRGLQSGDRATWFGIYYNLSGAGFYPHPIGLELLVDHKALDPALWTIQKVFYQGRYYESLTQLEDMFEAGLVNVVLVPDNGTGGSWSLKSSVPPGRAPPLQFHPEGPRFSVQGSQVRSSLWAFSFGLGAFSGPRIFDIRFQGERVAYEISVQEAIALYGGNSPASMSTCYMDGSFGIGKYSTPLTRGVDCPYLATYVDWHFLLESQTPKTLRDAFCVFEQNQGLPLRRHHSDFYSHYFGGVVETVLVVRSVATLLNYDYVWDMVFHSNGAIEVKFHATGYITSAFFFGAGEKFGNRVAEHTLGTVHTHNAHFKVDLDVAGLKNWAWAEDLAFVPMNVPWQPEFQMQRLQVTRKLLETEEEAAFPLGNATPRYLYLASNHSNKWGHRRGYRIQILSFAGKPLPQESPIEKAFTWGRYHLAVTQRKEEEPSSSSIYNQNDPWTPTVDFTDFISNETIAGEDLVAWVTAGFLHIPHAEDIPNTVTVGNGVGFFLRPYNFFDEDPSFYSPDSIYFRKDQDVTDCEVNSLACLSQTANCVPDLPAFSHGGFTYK

CYP2C19, sequence (P33261 whole entry): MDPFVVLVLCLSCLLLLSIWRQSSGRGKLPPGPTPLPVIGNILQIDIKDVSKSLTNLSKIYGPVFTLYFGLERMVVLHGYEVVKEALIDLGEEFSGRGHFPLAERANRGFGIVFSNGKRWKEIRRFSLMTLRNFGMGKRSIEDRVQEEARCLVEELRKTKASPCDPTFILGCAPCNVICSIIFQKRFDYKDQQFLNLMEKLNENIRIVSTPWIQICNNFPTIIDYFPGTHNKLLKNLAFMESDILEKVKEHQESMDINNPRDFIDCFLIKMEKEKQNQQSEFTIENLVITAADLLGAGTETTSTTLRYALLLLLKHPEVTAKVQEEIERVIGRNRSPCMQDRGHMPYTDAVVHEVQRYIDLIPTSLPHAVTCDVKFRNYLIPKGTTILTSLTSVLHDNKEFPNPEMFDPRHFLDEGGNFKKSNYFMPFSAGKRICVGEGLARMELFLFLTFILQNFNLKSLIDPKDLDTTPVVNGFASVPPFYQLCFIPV
CYP3A4, sequence (P08684 whole entry): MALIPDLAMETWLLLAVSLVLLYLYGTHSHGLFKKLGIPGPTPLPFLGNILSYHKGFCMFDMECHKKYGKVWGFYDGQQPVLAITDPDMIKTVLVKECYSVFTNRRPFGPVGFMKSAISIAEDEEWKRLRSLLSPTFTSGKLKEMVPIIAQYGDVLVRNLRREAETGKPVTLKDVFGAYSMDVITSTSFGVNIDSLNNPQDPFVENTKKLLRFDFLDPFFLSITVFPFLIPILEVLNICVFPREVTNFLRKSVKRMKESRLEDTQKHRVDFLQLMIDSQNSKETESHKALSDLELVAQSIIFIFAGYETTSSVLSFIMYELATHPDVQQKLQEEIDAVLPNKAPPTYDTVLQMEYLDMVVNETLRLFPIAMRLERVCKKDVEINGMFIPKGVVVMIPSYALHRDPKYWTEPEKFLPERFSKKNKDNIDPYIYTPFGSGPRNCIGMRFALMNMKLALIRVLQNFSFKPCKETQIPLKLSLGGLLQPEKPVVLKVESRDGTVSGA

## CN(Cc1cccc(-c2ccc(N3CCOCC3)cc2)c1)C(=O)CN
[1]
  activity at 20 min, 5 µM: 63%
[2]
  activity at 20 min, 5 µM: 57%

## CN(Cc1cccc(-c2cnc(N3CCN(c4ccc(C(=O)O)cc4Cl)CC3)nc2)c1)C(=O)CN.Cl.Cl
[1]
  activity at 20 min, 5 µM: 109%
[3]
  half-life: 1.29 h
[4]
  AUC(0-t) at 24 h: 1920 ng·h/mL
[5]
  inhibition: Active
[6]
  clearance: 8.69 mL/min/kg
[7]
  inhibition in vivo at 0.3 mg/kg: 64%
[2]
  activity at 20 min, 5 µM: 98%
[8]
  inhibition in vivo at 0.3 mg/kg: 62%
[9]
  bioavailability: 17.4%
[10]
  Cmax: 113 ng/mL
[11]
  Vd: 0.386 L/kg
[12]
  concentration at 6 h: 7.1 ng/mL
[13]
  solubility: 2.3 µM
[14]
  AUC(0-t) at 24 h: 334 ng·h/mL
[15]
  half-life: 1.39 h
[16]
  solubility: 89.6 µM
[17]
  inhibition: Active
[18]
  inhibition in vivo at 1 mg/kg: 96%
[19]
  concentration at 1 h: 111 ng/mL
[20]
  inhibition in vivo at 1 mg/kg: 93%

## CN(Cc1cccc(-c2cnc(N3CCC[C@H]3CO)nc2)c1)C(=O)CN
[21]
  IC50: 240 nM

## CN(Cc1cccc(-c2cnc(N3CCC(C(=O)O)CC3)nc2)c1)C(=O)CN
[1]
  activity at 20 min, 5 µM: 104%
[2]
  activity at 20 min, 5 µM: 112%
[21]
  IC50: 1700 nM

## CN(Cc1cccc(-c2cnc(N3CCN(c4ccc(C(=O)O)cc4)CC3)nc2)c1)C(=O)CN.Cl.Cl
[1]
  activity at 20 min, 5 µM: 106%
[22]
  IC50: 10 nM
[2]
  activity at 20 min, 5 µM: 100%
[21]
  IC50: 24 nM
[13]
  solubility: < 1 µM
[16]
  solubility: < 1 µM
[18]
  inhibition in vivo at 1 mg/kg: 68%
[20]
  inhibition in vivo at 1 mg/kg: 60%

## CN(Cc1cccc(-c2cnc(N3CCC(CCC(=O)O)CC3)nc2)c1)C(=O)CN
[1]
  activity at 20 min, 5 µM: 119%
[2]
  activity at 20 min, 5 µM: 108%
[21]
  IC50: 140 nM

## CN(Cc1cccc(-c2cnc(N3CCCCC3)nc2)c1)C(=O)CN
[21]
  IC50: 250 nM

## CN(Cc1cccc(-c2ccc(N3CCOCC3)cc2)n1)C(=O)CN
[22]
  IC50: 160 nM
[21]
  IC50: 2000 nM

## CN(Cc1cccc(-c2cnc(N3CCC[C@@H]3CO)nc2)c1)C(=O)CN
[21]
  IC50: 300 nM
